S1P4 antag: blocks the human S1P4 receptor. O95977. S1P4-expressing cells, antagonist mode, reporter read-out. inhibition, % at 4.98 µM. hit rate 0.26% among 220,000. AID 1510; in the data active means inhibition above about 29%;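 further: 0% = wells stimulated with agonist and 100% = vehicle wells without agonist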
Target sequence (O95977 whole entry, looked up): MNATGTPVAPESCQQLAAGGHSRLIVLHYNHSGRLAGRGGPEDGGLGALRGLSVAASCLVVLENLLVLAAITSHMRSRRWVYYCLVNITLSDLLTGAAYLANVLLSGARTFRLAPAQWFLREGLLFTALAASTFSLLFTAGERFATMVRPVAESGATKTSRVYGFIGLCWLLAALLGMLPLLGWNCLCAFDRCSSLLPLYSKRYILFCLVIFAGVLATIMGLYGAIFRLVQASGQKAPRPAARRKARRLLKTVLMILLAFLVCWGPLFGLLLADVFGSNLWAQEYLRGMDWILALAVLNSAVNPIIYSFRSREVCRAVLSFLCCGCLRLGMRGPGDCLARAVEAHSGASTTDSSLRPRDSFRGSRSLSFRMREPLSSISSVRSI
TNF necrop inh: blocks TNF-alpha induced death of Jurkat FADD-/- cells; AID 463075; hit rate 0.068% among 220,000; Jurkat FADD-/- TNF necroptosis rescue, ATP luminescence, 24 h; 0 = TNF only, 100 = no-TNF cells; activation (protection from cell death), % at 10 µM;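 active means activation, meaning protection from cell death, of at least 50% relative to plate controls; inactive means activation below 50%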;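 further: necroptosis triggered by 40 ng/mL TNF-alpha added together with compound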
L929 necroptosis: blocks zVAD induced death of L929 cells; L929 zVAD necroptosis rescue, ATP luminescence, 24 h; with zVAD 60 µM; viability rescue, % at 10 µM; hit rate 0.38% among 220,000;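 active means activation, scaled between plate controls, above about 75%, limit read from the data; inactive means activation under that limit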;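 further: 0% = zVAD with DMSO and 100% = DMSO alone without zVAD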
TbHK1 inh: T. brucei hexokinase 1 inhibition; recombinant TbHK1, G6PDH-coupled NADH A340; inhibition, % at 10 µM; hit rate 0.11% among 220,000;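 active means inhibition of 50% or more in the single-dose primary screen; inactive means inhibition below 50%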
S1P4 ag: activates the human S1P4 receptor; hit rate 0.35% among 220,000; O95977; activation, % at 4.98 µM; AID 1509; S1P4-expressing cell line, agonist reporter assay; in the data active means activation above about 11%;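 further: 0% = DMSO vehicle and 100% = reference agonist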
Dynein transport: dynein cargo transport inhibition. 3617.4 mouse cells, GR-EGFP nuclear translocation imaging; test concentration mostly 20 µM; stimulated with dexamethasone, 1 µM; stronger effect = lower value. z-score, hits read low. hit rate 0.47% among 220,000;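 active means plate z-score of nuclear minus cytoplasmic receptor signal below a set negative limit, without overly bright fluorescence or cell loss, cut at about -3.5 in these data, passing the limit was not always enough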;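 further: z-score of nuclear minus cytoplasmic ring GR-EGFP intensity difference per well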
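medium = tetracycline-free induction medium containing charcoal-stripped FBS | also added = 1.0 µM final dexamethasone stimulus | schedule = 48 h induction, 1 h compound, 30 min dex at 37 °C | technique = fixed, Hoechst-stained cells imaged at 10x for EGFP | measure = GR-EGFP nuclear translocation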
zVAD death conf: confirmed blocker of zVAD induced death in L929 cells | L929 zVAD-induced necroptosis rescue, ATP luminescence, 24 h | hit rate 16% among 760 | activation (protection from necroptosis), % at 10 µM | shares compounds with L929 necroptosis;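 active means mean protection from necroptosis of at least 50% over duplicate tests; inactive means mean protection below 50%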;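 further: 0% = cells with zVAD alone and 100% = vehicle cells without zVAD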
* marks the source's active call; other numbers are inactive results; x = not tested or not shown. Compounds with a hit are over-represented: about 1.5% of the library has one in this group of screens.

SMILES	S1P4 antag	TNF necrop inh	L929 necroptosis	TbHK1 inh	S1P4 ag	Dynein transport	zVAD death conf
CCCN(CCC)CCNC(=O)c1cc2c(=O)n(C)c3ccccc3c2n1C	-16.7	5.2	78.2*	-4.9	0.2	0.136	33.4
CCOC(=O)CC1Sc2ccccc2NC1=O (configuration not stated)	-1.7	-0.8	-0.3	1.8	1.5	-0.321	x
O=C(NCc1c(Cl)cccc1Oc1ccccc1)c1ccccc1	-1.1	-0.3	0.8	-5.8	-0.7	-0.194	x
COCCNCC(=O)Nc1ccc(C)c(S(=O)(=O)N2CCCCC2)c1	-7.5	1.0	1.5	2.2	0.1	-0.651	x
O=C(COC(=O)c1cc[n+]([O-])cc1)Nc1ccc([N+](=O)[O-])cc1	12.6	1.1	1.4	-6.4	2.0	-0.0969	x
Nc1ccc(Nc2nc(-c3cc4ccccc4oc3=O)cs2)cc1	-14.5	-5.9	79.9*	-5.4	0.9	0.0575	3.7
O=c1oc(-c2cccnc2)nc2ccccc12	5.2	-1.3	-0.1	2.0	0.6	0.01	x
O=C(CS(=O)c1ccc(C(F)(F)F)cc1[N+](=O)[O-])Oc1ccc(Cl)cc1 (configuration not stated)	-11.5	0.2	0.0	-3.8	-1.4	0.575	x
Cc1cc(-c2onc(C)c2C(=O)O)no1	-11.2	-0.6	0.8	-5.6	3.2	1.33	x
Oc1ccc(/C=N/Nc2ncc(Br)cn2)c(O)c1	-13.9	31.1	92.2*	-35.1	4.0	-0.762	2.9
COc1ccc(-c2cnc(N)nc2-c2ccc(OC)cc2O)cc1	-6.9	0.8	92.5*	-10.6	0.9	-0.322	7.8
CCO[C@H]1OC(C(=O)N2CCOCC2)=C[C@@H](c2ccc(Br)cc2)[C@@H]1CCCO	-12.8	-1.0	-0.4	-5.9	0.6	0.158	x
CNC(=O)N/N=C(\N)c1ccccn1	-10.5	1.4	0.1	-8.9	0.3	-0.647	x
COc1cc(/C=N/Nc2nc3ccccc3[nH]2)cc(Br)c1OCC(=O)N(C)C	-1.7	63.9*	75.3*	-33.1	-1.1	-0.497	60.2*
NC(=O)c1ccccc1	-8.2	0.5	1.0	-2.5	-0.5	1.72	x
CC(=O)c1c(C)[nH]c(C(=O)Nc2nc(-c3ccc(Cl)cc3)cs2)c1C	6.1	1.2	0.4	-7.2	1.4	0.141	x
NC(=O)c1ccc(-c2ncc(-c3ccccc3)o2)cc1	-19.1	-5.3	78.6*	-1.6	1.9	-0.713	63.0*
O=C(NCCCCO)c1ccc2c3c(cccc13)CC2	1.5	0.8	0.9	-8.9	-1.2	-0.57	x
CC(C)c1ccc(NC(=O)N2CCc3ccccc3C2)cc1	20.6	3.9	75.8*	0.1	-0.1	1.01	1.5
CN(C)/N=C/C=C1\CCC/C(=C/c2cccs2)C1=O	7.0	-5.8	1.9	-22.5	-0.4	-0.678	x
O=C(CCl)N1c2ccccc2OCC1c1ccccc1 (configuration not stated)	-12.1	-15.1	90.1*	-0.8	1.6	-3.17	2.8
N#CC(C(N)=O)=C1CCCCC1	-0.5	1.9	0.1	-8.8	-0.5	0.446	x
O=C(CC(=O)c1ccccc1)Nc1cccnc1Cl	11.3	1.7	0.0	-7.1	-1.3	-0.0829	x
CC1CCC/C=C/C(=O)c2c(O)cc(O)cc2CC(=O)O1 (configuration not stated)	x	-25.8	83.9*	-37.3	x	-4.52*	32.5
O=C1/C(=C/c2ccccc2)Nc2ccccc21	-3.5	-11.4	3.3	1.4	-0.2	1.15	x
SMILES	S1P4 antag	TNF necrop inh	L929 necroptosis	TbHK1 inh	S1P4 ag	Dynein transport	zVAD death conf
CCC(=O)OCCNc1cc(Sc2nc3ccccc3s2)c2nonc2c1[N+](=O)[O-]	8.9	-26.4	4.6	3.0	2.5	-1.96	x
O=C(O)c1ncc(-c2ccccc2)cn1	-23.9	-2.5	0.1	-0.5	0.8	-0.473	x
Cc1ccc(-c2cc(=O)c3cc(Cl)ccc3[nH]2)cc1	-2.2	-1.2	1.2	-1.9	-0.1	-1.09	x
N=C1SCC(=O)N1c1ncc(Cc2ccc(F)cc2)s1	6.4	1.6	0.7	-15.7	3.3	-0.0564	x
COc1cc(/C=N/Nc2nc3ccccc3[nH]2)ccc1O	-6.2	36.0	79.3*	-54.5	0.0	-0.784	47.4
COc1ccc(OCC(=O)Nc2ccc(C)c(S(=O)(=O)N(C)C)c2)cc1	-1.9	-0.3	80.6*	7.6	0.7	1	2.4
CCC(=O)Nc1nc2cc(OC)ccc2s1	8.9	-2.5	88.3*	-3.1	-0.4	-0.23	29.1
C=C(C)COc1ccc(-c2nc(N)ncc2-c2ccc(OC)cc2)c(O)c1	-27.1	-1.5	3.0	-10.8	0.8	1.92	x
O=C(COC(=O)/C=C/c1cccc(F)c1)Nc1ncccn1	-13.0	0.6	0.4	12.2	-0.7	1.96	x
COc1ccc2sc(NC(=O)CC(C)C)nc2c1	7.3	4.3	77.0*	-4.7	1.2	-0.232	7.2
Cc1ccc(/C=C2/SC(=S)N(CC(=O)Nc3ncc(Cc4ccc(C)cc4)s3)C2=O)cc1	-2.3	-0.8	75.2*	-10.8	3.5	-0.0985	0.2
Cc1ccc(NC(=O)n2ccc(-c3ccc(-n4ccnc4)cc3)n2)cc1	-13.5	14.2	82.1*	-1.0	2.6	-0.926	49.8
COc1ccc(NC(=O)Nc2nc3c(s2)CCCC3)cc1	-5.0	7.8	79.4*	6.1	0.2	0.491	32.6
c1ccc(-c2cnc(-c3cccnc3)o2)cc1	-6.8	-13.6	78.9*	-16.1	1.8	-0.363	47.3
CC1CCCCC1NC(=O)Cn1nnc(-c2ccc(Cl)cc2)n1 (configuration not stated)	-25.0	-1.0	78.2*	2.7	0.8	-0.755	3.4
CC(C)c1ccc(NC(=O)CCCN2C(=S)NC(C)(C)CC2C)cc1 (configuration not stated)	-16.0	0.1	12.6	1.0	3.2	-0.428	x
OCCC1CN(Cc2ccc(Oc3ncccn3)cc2)CCN1C1CCCCC1 (configuration not stated)	-13.7	4.1	-0.7	-9.9	1.2	0.525	x
N/C(=N\NC(=O)Nc1ccc(Cl)cc1)c1ccccn1	-3.4	0.9	81.1*	-11.1	0.1	-0.387	2.9
O=C(NCCCN1CCOCC1)c1ccc2c(=O)n(CCc3ccccc3)c(=O)[nH]c2c1	5.8	-1.7	0.1	-12.3	0.6	-0.343	x
CC1CCCCN1CCNC(=O)c1cc2c(=O)n(C)c3ccccc3c2n1C (configuration not stated)	-10.7	7.1	81.5*	-0.2	-0.3	0.456	37.2
Nc1ncnc2c1ncn2[C@@H]1O[C@H](CO)[C@@H](O)[C@H]1O	-16.7	0.6	3.4	4.5	1.8	-0.653	x
CC(C)=CC(=O)Nc1nc2ccc([N+](=O)[O-])cc2s1	4.6	-5.0	77.4*	-2.4	0.0	0.0834	37.9
COc1ccc2nc(NC(=O)CCc3cc(OC)c(OC)c(OC)c3)sc2c1	-17.6	6.0	87.7*	-6.4	-3.3	1.84	4.1
O=C(/C=C\c1ccccc1)Nc1nccs1	6.3	23.9	103.2*	-8.6	0.6	-1.3	6.5

Source: PubChem
